Values after ≈ are worked out from the molar mass of the structure shown.
Experiments:
Assay type in all cases: functional
[1] = test system: Pseudomonas aeruginosa; assay: Antibacterial activity against Pseudomonas aeruginosa MTCC 741 by broth dilution method
Procedure, shortened: (§1)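 Broth dilution per National Committee for Clinical Laboratory (NCCL) standards against a bacterial panel. The read-out is the minimum inhibitory concentration (MIC).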

[2] = test system: Aspergillus niger; assay: Antifungal activity against Aspergillus niger MTCC 1344 at 100 ug/ml after 24 to 96 hrs by agar cup diffusion method; details: read-out: DIZ
Procedure, shortened: (§2)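 Agar cup diffusion on autoclaved Potato Dextrose Agar. 0.5 ml of 24 h old test-organism culture was spread over the solidified agar, and 6 mm cups were bored. Compounds were dissolved in DMSO and added to the cups at two concentrations. A clotrimazole control was included. Plates were held at room temperature for 24–96 h, and inhibition zone diameters were measured.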

[3] = test system: Staphylococcus aureus; assay: Antibacterial activity against Staphylococcus aureus MTCC 96 by broth dilution method; procedure, shortened: as §1
[4] = test system: Candida albicans; assay: Antifungal activity against Candida albicans MTCC 227 at 100 ug/ml after 24 to 96 hrs by agar cup diffusion method; details: read-out: DIZ; procedure, shortened: as §2
[5] = test system: Klebsiella pneumoniae; assay: Antibacterial activity against Klebsiella pneumoniae MTCC 39 by broth dilution method; procedure, shortened: as §1
[6] = test system: Candida albicans; assay: Antifungal activity against Candida albicans MTCC 227 at 30 ug/ml after 24 to 96 hrs by agar cup diffusion method; details: read-out: DIZ; procedure, shortened: as §2
[7] = test system: Bacillus subtilis; assay: Antibacterial activity against Bacillus subtilis MTCC 441 by broth dilution method; procedure, shortened: as §1
[8] = test system: Rhizopus arrhizus; assay: Antifungal activity against Rhizopus oryzae MTCC 262 at 30 ug/ml after 24 to 96 hrs by agar cup diffusion method; details: read-out: DIZ; procedure, shortened: as §2
[9] = test system: Saccharomyces cerevisiae; assay: Antifungal activity against Saccharomyces cerevisiae MTCC 171 at 30 ug/ml after 24 to 96 hrs by agar cup diffusion method; details: read-out: DIZ; procedure, shortened: as §2
[10] = test system: Staphylococcus epidermidis; assay: Antibacterial activity against Staphylococcus epidermidis MTCC 437 by broth dilution method; procedure, shortened: as §1
[11] = test system: Rhizopus arrhizus; assay: Antifungal activity against Rhizopus oryzae MTCC 262 at 100 ug/ml after 24 to 96 hrs by agar cup diffusion method; details: read-out: DIZ; procedure, shortened: as §2
[12] = test system: Saccharomyces cerevisiae; assay: Antifungal activity against Saccharomyces cerevisiae MTCC 171 at 100 ug/ml after 24 to 96 hrs by agar cup diffusion method; details: read-out: DIZ; procedure, shortened: as §2
[13] = test system: Escherichia coli; assay: Antibacterial activity against Escherichia coli MTCC 443 by broth dilution method; procedure, shortened: as §1
[14] = test system: Aspergillus niger; assay: Antifungal activity against Aspergillus niger MTCC 1344 at 30 ug/ml after 24 to 96 hrs by agar cup diffusion method; details: read-out: DIZ; procedure, shortened: as §2

Structure (SMILES) | MIC [1] | MIC [3] | MIC [5] | MIC [7] | MIC [10] | MIC [13] | zone of inhibition at 100 µg/mL [2] | zone of inhibition at 100 µg/mL [4] | zone of inhibition at 30 µg/mL [6] | zone of inhibition at 30 µg/mL [8] | zone of inhibition at 30 µg/mL [9] | zone of inhibition at 100 µg/mL [11] | zone of inhibition at 100 µg/mL [12] | zone of inhibition at 30 µg/mL [14]
O=C1C=CC[C@@H](C/C=C/[C@H](O)CCc2ccccc2)O1 | 25 µg/mL (≈ 91.8 µM) | 50 µg/mL (≈ 184 µM) | 100 µg/mL (≈ 367 µM) | 100 µg/mL (≈ 367 µM) | 50 µg/mL (≈ 184 µM) | 100 µg/mL (≈ 367 µM) | 14 mm | 10 mm | 8 mm | 12 mm | 8 mm | 14 mm | 11 mm | 11 mm
O=C1C=CC[C@@H](C/C=C/[C@@H](O)CCc2ccccc2)O1 | 50 µg/mL (≈ 184 µM) | 100 µg/mL (≈ 367 µM) | 100 µg/mL (≈ 367 µM) | 50 µg/mL (≈ 184 µM) | 100 µg/mL (≈ 367 µM) | 100 µg/mL (≈ 367 µM) | 12 mm | 8 mm | 9 mm | 12 mm | 8 mm | 16 mm | 10 mm | 9 mm
Clc1ccccc1C(c1ccccc1)(c1ccccc1)n1ccnc1 [CLOTRIMAZOLE] |  |  |  |  |  |  |  |  | 22 mm | 21 mm | 23 mm |  |  | 18 mm
O=C(/C=C/C[C@@H]1CC=CC(=O)O1)CCc1ccccc1 [R-RUGULACTONE] | 12.5 µg/mL (≈ 46.2 µM) | 50 µg/mL (≈ 185 µM) | 25 µg/mL (≈ 92.5 µM) | 100 µg/mL (≈ 370 µM) | 50 µg/mL (≈ 185 µM) | 50 µg/mL (≈ 185 µM) | 16 mm | 8 mm | 7 mm | 11 mm | 7 mm | 12 mm | 8 mm | 14 mm
CN[C@@H]1[C@H](O[C@H]2[C@H](O[C@H]3[C@H](O)[C@@H](O)[C@H](N=C(N)N)[C@@H](O)[C@@H]3N=C(N)N)O[C@@H](C)[C@]2(O)C=O)O[C@@H](CO)[C@H](O)[C@H]1O [STREPTOMYCIN] | 1.56 µg/mL (≈ 2.69 µM) |  | 1.56 µg/mL (≈ 2.69 µM) |  |  | 1.56 µg/mL (≈ 2.69 µM) |  |  |  |  |  |  |  | 

Continued, in another order:

MIC [1] | MIC [3] | MIC [5] | MIC [7] | MIC [10] | MIC [13] | Structure (SMILES) | zone of inhibition at 100 µg/mL [2] | zone of inhibition at 100 µg/mL [4] | zone of inhibition at 30 µg/mL [6] | zone of inhibition at 30 µg/mL [8] | zone of inhibition at 30 µg/mL [9] | zone of inhibition at 100 µg/mL [11] | zone of inhibition at 100 µg/mL [12] | zone of inhibition at 30 µg/mL [14]
100 µg/mL (≈ 420 µM) | 50 µg/mL (≈ 210 µM) | 50 µg/mL (≈ 210 µM) | 100 µg/mL (≈ 420 µM) | 50 µg/mL (≈ 210 µM) | 25 µg/mL (≈ 105 µM) | O=C1CN(/N=C/c2ccc([N+](=O)[O-])o2)C(=O)N1 [NITROFURANTOIN] |  |  |  |  |  |  |  | 
 | 1.56 µg/mL (≈ 4.67 µM) |  | 1.56 µg/mL (≈ 4.67 µM) | 1.56 µg/mL (≈ 4.67 µM) |  | CC1(C)S[C@@H]2[C@H](NC(=O)Cc3ccccc3)C(=O)N2[C@H]1C(=O)O [PENICILLIN G] |  |  |  |  |  |  |  | 
